Assay results reported in paper PMC5955861 (Oncogene, 2018).
Where two headings read alike, the source gives them in different places. Values belong to the molecule of their own block, whether it stands above or below them.

Key:
THP-1 AML cells = assay: disseminated AML xenograft efficacy study; format: in vivo, CIEA-NOG mice; conditions: decitabine twice per week, 0.5 mg/kg i.p.
MV-4-11B = assay: alamarBlue cell proliferation assay; format: cell-based, human; conditions: MV-4-11B cells
Outline: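 Cell lines from ATCC or DSMZ were cultured per supplier's instructions and STR-authenticated. MV-4-11B is a clone of MV-4-11 carrying heterozygous TP53 c.742C>T (p.R248W). Cells were exposed to test compound in 96-well format, and viability was read after incubation with alamarBlue.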

[1] = test system: p-Ser2 POL-II in MV-4-11B cells; assay: p-Ser2 POL-II custom MSD assay; format: cell-based; conditions: 5 µM LDC000067, 2 h
Outline: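 MV-4-11B cells were treated for 2 h with single agents or their combination. Phospho-Ser2 RNA Pol II was quantified with a custom Meso Scale Discovery multi-array assay.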

SMILES: Nc1ncn([C@H]2C[C@H](O)[C@@H](CO)O2)c(=O)n1 [decitabine, reference compound]
- survival prolongation (THP-1 AML cells): 26 days

- EC50 (MV-4-11B): 5000 nM
SMILES: COc1ccccc1-c1cc(Nc2cccc(CS(N)(=O)=O)c2)ncn1 [LDC000067, reference compound]
- p-Ser2 POL-II levels [1]: ~ 64 % of control

SMILES: Cc1sc2c(c1C)C(c1ccc(Cl)cc1)=N[C@@H](CC(=O)OC(C)(C)C)c1nnc(C)n1-2 [JQ1, reference compound]
- EC50 (MV-4-11B; read-out: anti-proliferative EC50, biologically equivalent concentrations): 200 nM
